Structures are written as SMILES.

The nature of series [1]: Open-label drug–drug interaction study: dasatinib plasma pharmacokinetics. In kind it is in vivo, human. The procedure, abridged:
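Healthy fasted volunteers (N = 18). Test compound given as a 100 mg IR tablet orally with ~240 mL water on day 1 alone and on day 6 after 40 mg delayed-release PPI QD on evenings of days 2–5. Fasted ≥10 h before and 4 h after dose. K2EDTA plasma was analysed by LC-MS/MS (LLOQ 0.75 ng/mL). PK was non-compartmental, with day 6/day 1 geometric mean ratios and 90% CI from ANOVA on ln-values.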

The conditions of series [2]: cited from earlier work.
The conditions of series [3]: proposed threshold; cited from earlier work.
The mark [4] stands for this setting: omeprazole 40 mg at steady state, 10 h before crystalline dasatinib 100 mg.

As to `Cc1nc(Nc2ncc(C(=O)Nc3c(C)cccc3Cl)s2)cc(N2CCN(CCO)CC2)n1` [Crystalline Dasatinib, dasatinib], the “extrapolated area in the plasma concentration–time profile (mean ± SD)” value in series [1] (crystalline dasatinib formulation administered alone) is on record as 2.7%. Also, the “reduction in dasatinib plasma exposure” value in series [1] (dosing interval of 10 h between PPI and crystalline dasatinib) is approximately 90%. In series [1] (human, plasma, oral, 100 mg), the AUC(0-t) – broadly, the area under the concentration-time curve up to a stated or last time point – stood at 735 ng·h/mL and the Cmax (usually the peak of the concentration-time curve) is 195 ng/mL. Besides, in series [1] (human, plasma, po, 100 mg), the AUC(0-t) amounted to 798 ± 274 ng·h/mL; the Cmax is 225 ± 105 ng/mL; the half-life – broadly, the time in which the quantity being followed falls by half – was 5.7 ± 1.5 h. For the same compound, in series [1] (setting [4]), the “mean reduction of Cmax by omeprazole comedication” value is recorded as 96% and the “reduction of AUC0-24 by omeprazole comedication” value is reported as 89%. Besides, the “reduction of GI absorption and bioavailability” value in series [1] (omeprazole at steady state dosed in the evening 10 h prior to crystalline dasatinib) was “about 90%”. Moreover, the “Cmax ratio Test/Control (geometric means)” value in series [1] (test = with omeprazole, control = crystalline dasatinib alone, 90% CI 2.73-4.96) amounted to 3.7%. Also, the “AUC0-24 ratio Test/Control (geometric means)” value in series [1] (test = with omeprazole, control = crystalline dasatinib alone, 90% CI 9.13-14.59) came to 11.5%. Further, the “effect on dasatinib plasma exposure” value in series [2] (antacid administered 2 h prior to crystalline dasatinib) was “unaffected”. The “reduction in absorption and bioavailability of dasatinib with PPIs” value in series [2] (experimental setting controlled for gastric pH above 4) was not above 80%. In addition, the “Cmax threshold for achieving MMR” value in series [3] is 69.2 ng/mL.
